The values below come from ChEMBL document CHEMBL1126119, “3',3'-Difluoro-3'-deoxythymidine: comparison of anti-HIV activity to 3'-fluoro-3'-deoxythymidine” (J Med Chem, 1992).

Experiment [1] relates to MT4. Kind of experiment: Concentration required to affect a 50% reduction in the cytopathic effect of HIV for MT-4 cells. The experiment is classed as functional. Conditions: Homo sapiens, read-out: ED50 (the source's name). An outline of the steps: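 HIV-infected MT4 cell cultures were used. ED50 is the dose that gives a 50% reduction in the HIV-induced cytopathic effect.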

In experiment [2] the test system is MT4. Kind of experiment: Concentration required to reduce the number of viable cells in the untreated MT-4 cell culture. Type of experiment: functional. Conditions: Homo sapiens, read-out: CD50 (the source's name). An outline of the steps: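 Uninfected, untreated MT4 cell cultures were used. CD50 is the cytotoxic dose that reduces the number of viable cells by 50%.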

Experiment [3] has as its target Human immunodeficiency virus type 1 reverse transcriptase (Human immunodeficiency virus 1, UniProt Q72547). Kind of experiment: Concentration required to inhibit HIV reverse transcriptase.

As for `Cc1cn([C@H]2C[C@H](N=[N+]=[N-])[C@@H](CO)O2)c(=O)[nH]c1=O` [ZIDOVUDINE], the EC50 with MT4 [1] is 0.004 µM. In addition, in the experiment on MT4 [2], the CC50 was 20 µM. In addition, half-maximal inhibition in experiment [3] (IC50) was put at 0.04 µM.

As for `Cc1cn([C@H]2C[C@H](F)[C@@H](CO)O2)c(=O)[nH]c1=O` [ALOVUDINE], in the experiment with MT4 [1], the EC50 was found to be 0.001 µM. In addition, the CC50 in the experiment with MT4 [2] turned out to be 0.197 µM. Also, in experiment [3], the IC50 is under 0.05 µM.

Take `Cc1cn([C@H]2CC[C@@H](CO)O2)c(=O)[nH]c1=O`: the EC50 in the experiment with MT4 [1] is 6 µM. For the same compound, the CC50 in the experiment with MT4 [2] is over 625 µM. This compound returned a half-maximal inhibitory concentration (IC50) in experiment [3] of under 0.05 µM.

Consider `Cc1cn([C@H]2CC(F)(F)[C@@H](CO)O2)c(=O)[nH]c1=O`, for which the EC50 in the experiment on MT4 [1] was 38.6 µM. Further, the CC50 with MT4 [2] was 48.4 µM. The IC50 in experiment [3] was 8.8 µM.
